# In publication PMC9290503 (British Journal of Clinical Pharmacology, 2021):
# Key:
# [1] = tested on: mouse model of Kabuki syndrome; details: ref [7], cited from earlier work
# [2] = Study 1003 MRD cohorts urine pharmacokinetics; assay type: in vivo, human; details: for Aet, mean (CV%) / CLR, mean (CV%) / fe,t, mean (CV%): urine, non‐Japanese
# Procedure, shortened: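 Urine was collected pre-dose and over 0–6, 6–12 and 12–24 h on Days 1 and 10 of once-daily oral dosing. Free base was measured by validated UPLC–MS/MS after protein precipitation (calibration 1–2000 ng mL−1; LLOQ 1 ng mL−1). Noncompartmental analysis used nominal intervals; values below LLOQ were treated as zero.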
# [3] = Study 1001 single-rising-dose plasma pharmacokinetics; assay type: in vivo, human; details: for AUC0–24, mean (CV%) / AUC0–∞, mean (CV%) / t max, median (range) / t ½z, mean (CV%): plasma, Study 1001
# [4] = Safety and tolerability, Study 1003; assay type: in vivo, human
# Procedure, shortened: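 Healthy women received placebo or test compound once daily for 10 days (20–160 mg, double-blind), including one 20 mg cohort of four Japanese women. Monitored AEs, physical and neurological exams, vital signs, flagged clinical labs, pregnancy and 12-lead ECG. TEAEs counted from first dose to 30 days after the last dose. Follow-up to day 70 (±2).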
# [5] = Study 1003 CSF pharmacokinetics at steady state; assay type: in vivo, human; details: 60 mg q.d.
# [6] = after multiple dosing (20–160 mg)
# [7] = 20 mg q.d. 10 days, Japanese (n = 3)
# [8] = 20 mg q.d. 10 days, non‐Japanese (n = 6)
# [9] = 60 mg q.d. 10 days, non‐Japanese (n = 6)
# [10] = 160 mg q.d. 10 days, non‐Japanese (n = 3)
# [11] = MRD, TAK‐418 all participants (n = 18)
compound,measurement,setting,value
Cl.O=C(NC1CCOCC1)c1csc([C@@H]2C[C@H]2NCC2CC2)c1 [TAK‐418],visuospatial learning and memory defects,"[1]; after 2 weeks of treatment, compared with vehicle control",visuospatial learning and memory defects were rescued
same,H3K4 histone modification defects,[1]; mouse model of Kabuki syndrome,rescued H3K4 histone modification defects
same,adult neurogenesis in the hippocampus,[1]; mouse model of Kabuki syndrome,dose‐dependently normalized adult neurogenesis in the hippocampus
same,renal clearance,[2]; [6],5.12 to 7.81 L/h
same,renal excretion,[2]; [6],15.45–20.06%
same,"Aet, mean (CV%)","[2]; 20 mg q.d., Day 1",2.858 (25.1) mg
same,"CLR, mean (CV%)","[2]; 20 mg q.d., Day 1",5.813 (16.4) L h^−1
same,"fe,t, mean (CV%)","[2]; 20 mg q.d., Day 1",14.283 (25.1) %
same,"Aet, mean (CV%)","[2]; 20 mg q.d., Day 10",3.090 (28.4) mg
same,"CLR, mean (CV%)","[2]; 20 mg q.d., Day 10",5.120 (38.2) L h^−1
same,"fe,t, mean (CV%)","[2]; 20 mg q.d., Day 10",15.453 (28.4) %
same,"Aet, mean (CV%)","[2]; 60 mg q.d., Day 1",11.423 (28.4) mg
same,"CLR, mean (CV%)","[2]; 60 mg q.d., Day 1",8.365 (41.5) L h^−1
same,"fe,t, mean (CV%)","[2]; 60 mg q.d., Day 1",19.050 (28.4) %
same,"Aet, mean (CV%)","[2]; 60 mg q.d., Day 10",11.087 (31.1) mg
same,"CLR, mean (CV%)","[2]; 60 mg q.d., Day 10",6.740 (25.1) L h^−1
same,"fe,t, mean (CV%)","[2]; 60 mg q.d., Day 10",18.475 (31.1) %
same,"Aet, mean (CV%)","[2]; 160 mg q.d., Day 1",28.500 (11.0) mg
same,"CLR, mean (CV%)","[2]; 160 mg q.d., Day 1",7.583 (4.9) L h^−1
same,"fe,t, mean (CV%)","[2]; 160 mg q.d., Day 1",17.800 (11.0) %
same,"Aet, mean (CV%)","[2]; 160 mg q.d., Day 10",32.067 (37.3) mg
same,"CLR, mean (CV%)","[2]; 160 mg q.d., Day 10",7.807 (32.7) L h^−1
same,"fe,t, mean (CV%)","[2]; 160 mg q.d., Day 10",20.060 (37.2) %
same,t ½z,"[3]; healthy volunteers, across both studies and doses",3.13 to 5.36 h
same,"AUC0–24, mean (CV%)",[3]; single oral dose 5 mg,89.3 (41.1) h*ng mL^−1
same,"AUC0–∞, mean (CV%)",[3]; single oral dose 5 mg,92.2 (43.3) h*ng mL^−1
same,"t max, median (range)",[3]; single oral dose 5 mg,1.00 (0.98–1.02) h
same,"t ½z, mean (CV%)",[3]; single oral dose 5 mg,3.133 (14.8) h
same,"AUC0–24, mean (CV%)",[3]; single oral dose 15 mg,295.8 (21.5) h*ng mL^−1
same,"AUC0–∞, mean (CV%)",[3]; single oral dose 15 mg,302.2 (21.8) h*ng mL^−1
same,"t max, median (range)",[3]; single oral dose 15 mg,1.00 (1.00–2.00) h
same,"t ½z, mean (CV%)",[3]; single oral dose 15 mg,4.375 (9.0) h
same,"AUC0–24, mean (CV%)","[3]; single oral dose 30 mg, fasted",646.3 (7.9) h*ng mL^−1
same,"AUC0–∞, mean (CV%)","[3]; single oral dose 30 mg, fasted",661.3 (7.9) h*ng mL^−1
same,"t max, median (range)","[3]; single oral dose 30 mg, fasted",1.00 (0.50–1.00) h
same,"t ½z, mean (CV%)","[3]; single oral dose 30 mg, fasted",4.772 (11.0) h
same,"AUC0–24, mean (CV%)",[3]; single oral dose 40 mg,690.2 (24.0) h*ng mL^−1
same,"AUC0–∞, mean (CV%)",[3]; single oral dose 40 mg,700.0 (24.5) h*ng mL^−1
same,"t max, median (range)",[3]; single oral dose 40 mg,1.25 (1.00–1.52) h
same,"t ½z, mean (CV%)",[3]; single oral dose 40 mg,3.868 (12.7) h
same,"AUC0–24, mean (CV%)",[3]; single oral dose 60 mg,1553.5 (29.4) h*ng mL^−1
same,"AUC0–∞, mean (CV%)",[3]; single oral dose 60 mg,1584.3 (29.9) h*ng mL^−1
same,"t max, median (range)",[3]; single oral dose 60 mg,1.00 (1.00–1.00) h
same,"t ½z, mean (CV%)",[3]; single oral dose 60 mg,4.220 (14.9) h
same,Participants with any TEAE,[4]; [7],1 (33.3) Number (%) of participants
same,TEAE Arthropod bite,[4]; [7],0 Number (%) of participants
same,TEAE Constipation,[4]; [7],0 Number (%) of participants
same,TEAE Decreased appetite,[4]; [7],0 Number (%) of participants
same,TEAE Diarrhoea,[4]; [7],0 Number (%) of participants
same,TEAE Dizziness,[4]; [7],0 Number (%) of participants
same,TEAE Dry mouth,[4]; [7],0 Number (%) of participants
same,TEAE Headache,[4]; [7],0 Number (%) of participants
same,TEAE Myalgia,[4]; [7],0 Number (%) of participants
same,TEAE Nausea,[4]; [7],0 Number (%) of participants
same,TEAE Somnolence,[4]; [7],0 Number (%) of participants
same,TEAE Vomiting,[4]; [7],0 Number (%) of participants
same,Participants with any TEAE,[4]; [8],5 (83.3) Number (%) of participants
same,TEAE Arthropod bite,[4]; [8],1 (16.7) Number (%) of participants
same,TEAE Constipation,[4]; [8],0 Number (%) of participants
same,TEAE Decreased appetite,[4]; [8],2 (33.3) Number (%) of participants
same,TEAE Diarrhoea,[4]; [8],0 Number (%) of participants
same,TEAE Dizziness,[4]; [8],1 (16.7) Number (%) of participants
same,TEAE Dry mouth,[4]; [8],0 Number (%) of participants
same,TEAE Headache,[4]; [8],4 (66.7) Number (%) of participants
same,TEAE Myalgia,[4]; [8],0 Number (%) of participants
same,TEAE Nausea,[4]; [8],0 Number (%) of participants
same,TEAE Somnolence,[4]; [8],2 (33.3) Number (%) of participants
same,TEAE Vomiting,[4]; [8],0 Number (%) of participants
same,Participants with any TEAE,[4]; [9],6 (100.0) Number (%) of participants
same,TEAE Arthropod bite,[4]; [9],1 (16.7) Number (%) of participants
same,TEAE Decreased appetite,[4]; [9],1 (16.7) Number (%) of participants
same,TEAE Diarrhoea,[4]; [9],1 (16.7) Number (%) of participants
same,TEAE Dizziness,[4]; [9],1 (16.7) Number (%) of participants
same,TEAE Dry mouth,[4]; [9],1 (16.7) Number (%) of participants
same,TEAE Headache,[4]; [9],5 (83.3) Number (%) of participants
same,TEAE Myalgia,[4]; [9],2 (33.3) Number (%) of participants
same,TEAE Nausea,[4]; [9],4 (66.7) Number (%) of participants
same,TEAE Somnolence,[4]; [9],1 (16.7) Number (%) of participants
same,TEAE Vomiting,[4]; [9],3 (50.0) Number (%) of participants
same,Participants with any TEAE,[4]; [10],3 (100.0) Number (%) of participants
same,TEAE Arthropod bite,[4]; [10],0 Number (%) of participants
same,TEAE Constipation,[4]; [10],0 Number (%) of participants
same,TEAE Decreased appetite,[4]; [10],0 Number (%) of participants
same,TEAE Diarrhoea,[4]; [10],2 (66.7) Number (%) of participants
same,TEAE Dizziness,[4]; [10],0 Number (%) of participants
same,TEAE Dry mouth,[4]; [10],2 (66.7) Number (%) of participants
same,TEAE Headache,[4]; [10],0 Number (%) of participants
same,TEAE Myalgia,[4]; [10],0 Number (%) of participants
same,TEAE Nausea,[4]; [10],0 Number (%) of participants
same,TEAE Somnolence,[4]; [10],0 Number (%) of participants
same,TEAE Vomiting,[4]; [10],0 Number (%) of participants
same,laboratory test parameters,[4]; MRD cohorts,No notably abnormal laboratory test parameters
same,participants experiencing TEAEs,"[4]; MRD cohorts (20, 60 or 160 mg q.d.), 15 participants",83%
same,treatment‐related headache,"[4]; MRD cohorts, five individuals",28%
same,participants with moderate TEAEs,"[4]; MRD cohorts, five participants",28%
same,decreased appetite,"[4]; MRD cohorts, n = 3",17%
same,diarrhoea,"[4]; MRD cohorts, n = 3",17%
same,dry mouth,"[4]; MRD cohorts, n = 3",17%
same,somnolence,"[4]; MRD cohorts, n = 3",17%
same,vomiting,"[4]; MRD cohorts, n = 3",17%
same,nausea,"[4]; MRD cohorts, n = 4",22%
same,headache,"[4]; MRD cohorts, n = 9",50%
same,participants with mild TEAEs,"[4]; MRD cohorts, nine participants",50%
same,participants with severe TEAEs,"[4]; MRD cohorts, one participant (headache, 60 mg)",6%
same,treatment‐related dry mouth,"[4]; MRD cohorts, three individuals",17%
same,participants with treatment‐related TEAEs,"[4]; MRD cohorts, twelve participants, all mild",67%
same,Participants with any TEAE,[4]; [11],15 (83.3) Number (%) of participants
same,TEAE Arthropod bite,[4]; [11],2 (11.1) Number (%) of participants
same,TEAE Constipation,[4]; [11],2 (11.1) Number (%) of participants
same,TEAE Decreased appetite,[4]; [11],3 (16.7) Number (%) of participants
same,TEAE Diarrhoea,[4]; [11],3 (16.7) Number (%) of participants
same,TEAE Dizziness,[4]; [11],2 (11.1) Number (%) of participants
same,TEAE Dry mouth,[4]; [11],3 (16.7) Number (%) of participants
same,TEAE Headache,[4]; [11],9 (50.0) Number (%) of participants
same,TEAE Myalgia,[4]; [11],2 (11.1) Number (%) of participants
same,TEAE Nausea,[4]; [11],4 (22.2) Number (%) of participants
same,TEAE Somnolence,[4]; [11],3 (16.7) Number (%) of participants
same,TEAE Vomiting,[4]; [11],3 (16.7) Number (%) of participants
same,treatment‐related TEAEs,[4]; SRD 120/160 mg cohort,"Two participants had TEAEs considered to be related to treatment, which were mild in intensity"
same,dizziness,"[4]; SRD 120/160 mg cohort, n = 2",25%
same,headache,"[4]; SRD 120/160 mg cohort, n = 2",25%
same,participants with moderate TEAEs,"[4]; SRD 120/160 mg cohort, one person",13%
same,participants with mild TEAEs,"[4]; SRD 120/160 mg cohort, three women",38%
same,gamma glutamyl transferase level reached,"[4]; SRD cohort, 160 mg, Day 30, one participant (13%), more than three times the upper limit of normal",315 U/L
same,"SAEs, suicidal ideation/behaviour, deaths",[4]; Study 1003,"no SAEs, suicidal ideation/behaviour or deaths were reported"
same,thrombocytopenia AEs,[4]; current study,no thrombocytopenia AEs were observed
same,tolerability,[4]; daily dosing up to 160 mg,well tolerated
same,Japanese participants experiencing TEAEs,[4]; with TAK‐418 20 mg,33.3%
same,non‐Japanese participants experiencing TEAEs,[4]; with TAK‐418 20 mg,83%
same,mean C max in CSF,"[5]; Day 10, CV% 24.7",85.20 ng mL^ −1
same,mean AUC0–24 in CSF,"[5]; Day 10, CV% 26.5",0.611 µg·h/mL
